Reference: ChEMBL document CHEMBL3244416, “Structural requirements for progestational activity. Synthesis and properties of rac-8alpha,9beta,10alpha,14beta-progesterone” (1979)

Tests used:
Oryctolagus cuniculus [1] = experiment: Progestational activity in rabbit assessed as mean uterine weight at 0.4 mg, sc by Clauberg assay; type: functional
How it was run: (§1)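 Modified Clauberg assay in rabbits, 2 animals per dose group, with the total dose given by subcutaneous injection. Uterine progestational proliferation was scored histologically by McPhail's method and reported as the range and mean proliferation index. Uterine weight was reported as the group mean.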

Oryctolagus cuniculus [2] = experiment: Progestational activity in rabbit assessed as mean uterine weight at 4 mg, sc by Clauberg assay; type: functional; how it was run: as §1
Oryctolagus cuniculus [3] = experiment: Progestational activity in rabbit assessed as range of proliferation index at 0.4 mg, sc by Clauberg assay relative to control; type: functional; how it was run: as §1
Oryctolagus cuniculus [4] = experiment: Progestational activity in rabbit assessed as range of proliferation index at 4 mg, sc by Clauberg assay relative to control; type: functional; how it was run: as §1
Oryctolagus cuniculus [5] = experiment: Progestational activity in rabbit assessed as mean proliferation index at 0.4 mg, sc by Clauberg assay relative to control; type: functional; how it was run: as §1
Oryctolagus cuniculus [6] = experiment: Progestational activity in rabbit assessed as mean proliferation index at 4 mg, sc by Clauberg assay relative to control; type: functional; how it was run: as §1
[7] = biological target: T1, Progesterone receptor (Oryctolagus cuniculus) (UniProt P06186); experiment: Displacement of [3H]-progesterone from progesterone receptor in rabbit uterine cytosol relative to progesterone; conditions: Uterus
T1 sequence (whole entry): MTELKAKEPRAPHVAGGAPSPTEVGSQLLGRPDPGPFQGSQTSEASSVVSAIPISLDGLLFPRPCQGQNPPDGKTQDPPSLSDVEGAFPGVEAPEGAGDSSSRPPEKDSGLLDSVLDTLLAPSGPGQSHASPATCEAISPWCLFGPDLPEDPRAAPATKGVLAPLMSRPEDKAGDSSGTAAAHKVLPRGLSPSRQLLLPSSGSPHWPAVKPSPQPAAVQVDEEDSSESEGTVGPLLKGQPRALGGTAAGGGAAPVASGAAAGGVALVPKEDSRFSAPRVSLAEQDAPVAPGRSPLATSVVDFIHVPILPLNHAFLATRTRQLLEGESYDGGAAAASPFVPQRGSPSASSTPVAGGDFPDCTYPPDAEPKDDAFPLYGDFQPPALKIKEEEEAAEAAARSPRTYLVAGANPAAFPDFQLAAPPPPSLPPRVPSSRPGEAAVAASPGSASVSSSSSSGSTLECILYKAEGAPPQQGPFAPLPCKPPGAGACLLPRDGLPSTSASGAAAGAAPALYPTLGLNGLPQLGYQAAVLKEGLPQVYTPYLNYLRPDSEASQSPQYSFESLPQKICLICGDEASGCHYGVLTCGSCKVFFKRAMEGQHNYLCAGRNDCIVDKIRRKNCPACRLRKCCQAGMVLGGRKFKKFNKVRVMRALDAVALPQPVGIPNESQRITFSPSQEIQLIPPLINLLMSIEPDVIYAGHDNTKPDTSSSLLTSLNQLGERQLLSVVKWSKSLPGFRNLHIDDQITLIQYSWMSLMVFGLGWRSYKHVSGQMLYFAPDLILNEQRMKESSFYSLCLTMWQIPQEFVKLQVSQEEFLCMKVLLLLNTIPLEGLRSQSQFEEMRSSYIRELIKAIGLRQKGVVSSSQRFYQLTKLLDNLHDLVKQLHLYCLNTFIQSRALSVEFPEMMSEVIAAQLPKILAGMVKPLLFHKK

Oryctolagus cuniculus [8] = experiment: Progestational activity in rabbit assessed as mean uterine weight at 0.2 mg, sc by Clauberg assay; type: functional; how it was run: as §1
Oryctolagus cuniculus [9] = experiment: Progestational activity in rabbit assessed as mean uterine weight at 0.5 mg, sc by Clauberg assay; type: functional; how it was run: as §1
Oryctolagus cuniculus [10] = experiment: Progestational activity in rabbit assessed as range of proliferation index at 0.2 mg, sc by Clauberg assay relative to control; type: functional; how it was run: as §1
Oryctolagus cuniculus [11] = experiment: Progestational activity in rabbit assessed as range of proliferation index at 0.5 mg, sc by Clauberg assay relative to control; type: functional; how it was run: as §1
Oryctolagus cuniculus [12] = experiment: Progestational activity in rabbit assessed as mean proliferation index at 0.2 mg, sc by Clauberg assay relative to control; type: functional; how it was run: as §1
Oryctolagus cuniculus [13] = experiment: Progestational activity in rabbit assessed as mean proliferation index at 0.5 mg, sc by Clauberg assay relative to control; type: functional; how it was run: as §1

Row | Compound | Activity (Oryctolagus cuniculus [1]) [g] | Activity (Oryctolagus cuniculus [2]) [g] | Ratio (Oryctolagus cuniculus [3]) | Ratio (Oryctolagus cuniculus [4]) | Ratio (Oryctolagus cuniculus [5]) | Ratio (Oryctolagus cuniculus [6]) | RBA [7] [%] | Activity (Oryctolagus cuniculus [8]) [g] | Activity (Oryctolagus cuniculus [9]) [g] | Ratio (Oryctolagus cuniculus [10]) | Ratio (Oryctolagus cuniculus [11]) | Ratio (Oryctolagus cuniculus [12]) | Ratio (Oryctolagus cuniculus [13])
1 | CC(=O)[C@H]1CC[C@@H]2[C@H]3CCC4=CC(=O)CC[C@@]4(C)[C@@H]3CC[C@]12C (racemic) | 0.79 | 1.24 | 0 | 1 | 0 | 2 | 2 |  |  |  |  |  | 
2 | CC(=O)[C@H]1CC[C@H]2[C@@H]3CCC4=CC(=O)CC[C@]4(C)[C@H]3CC[C@]12C [PROGESTERONE] |  |  |  |  |  |  |  | 1.49 | 2.34 | 0.5 | 3.5 | 0.75 | 3.5
